The list is not random: actives were taken first. Their share in the collection is about 1%.
MT stabilizer: microtubule stabilization, imaging screen. HeLa tubulin immunostaining HCS, 24 h; share of cells brighter than vehicle mean+2SD. % tubulin-high responders, % at 10 µM. hit rate 0.83% among 200,000;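 active means plate Z-score above 3 for both tubulin-high and condensed-nucleus cell shares, with cell loss under 80%, at 10 µM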;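 further: anti alpha tubulin signal scored within the nucleus-defined area of each cell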
ABCB1 inh: blocks JC-1 efflux by human ABCB1 transporter | hit rate 0.067% among 190,000 | P08183 | CCRF-Adr cells, flow cytometry | inhibition, % at 6.6 µM; in the data active means inhibition above about 40%;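 further: 0% = vehicle and 100% = reference inhibitor; higher value means more JC-1 retained so stronger ABCB1 efflux block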
b-catenin transl: alters nuclear translocation of beta-catenin in HeLa cells; nuclear translocation activity, % at 5 µM; immunofluorescence imaging; AID 1665; hit rate 0.3% among 190,000;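 active means nuclear translocation activity above 50% at 5 µM, with a well cell count of 50 or more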;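 further: per-cell ratio of nuclear to cytoplasmic median beta-catenin stain intensity; plate controls were DMSO negative control for no effect and GSK-3 inhibitor IX positive control for full effect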
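Read-out: Nuclear/cytoplasmic beta-catenin signal ratio, % activation | Assay system: Human HeLa cell line | Times: 24 h compound exposure at 37°C, 5% CO2 | Signal: Fluorescence imaging of beta-catenin antibody stain plus DAPI | Dosing: 5 µM primary, 0.02–20 µM confirmation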
ABCG2 inh: blocks JC-1 efflux by human ABCG2 transporter; Q9UNQ0; IgMXP3 cells, flow cytometry; inhibition, % at 6.6 µM; hit rate 0.1% among 190,000; AID 1325;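 active means inhibition above 80%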;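 further: 0% = DMSO and 100% = nicardipine control wells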
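test system = two drug-resistant human cell lines, ABCG2 and ABCB1 | amount = 3 million cells/mL final, two lines in 1:1 ratio | reagent = JC-1 transporter substrate | doses = one concentration, 6.6 µM final | incubation = 10 min at 25 °C | signal = flow cytometric JC-1 green MFI at 530 nm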
PKD1 kinase inh: PKD1 (human) kinase inhibition | Q15139 | PKD1 kinase fluorescence polarization assay | inhibition, % (test concentration not listed) | hit rate 0.056% among 200,000 | AID 797; in the data active means inhibition above about 50%
Target sequence (Q15139 whole entry, looked up): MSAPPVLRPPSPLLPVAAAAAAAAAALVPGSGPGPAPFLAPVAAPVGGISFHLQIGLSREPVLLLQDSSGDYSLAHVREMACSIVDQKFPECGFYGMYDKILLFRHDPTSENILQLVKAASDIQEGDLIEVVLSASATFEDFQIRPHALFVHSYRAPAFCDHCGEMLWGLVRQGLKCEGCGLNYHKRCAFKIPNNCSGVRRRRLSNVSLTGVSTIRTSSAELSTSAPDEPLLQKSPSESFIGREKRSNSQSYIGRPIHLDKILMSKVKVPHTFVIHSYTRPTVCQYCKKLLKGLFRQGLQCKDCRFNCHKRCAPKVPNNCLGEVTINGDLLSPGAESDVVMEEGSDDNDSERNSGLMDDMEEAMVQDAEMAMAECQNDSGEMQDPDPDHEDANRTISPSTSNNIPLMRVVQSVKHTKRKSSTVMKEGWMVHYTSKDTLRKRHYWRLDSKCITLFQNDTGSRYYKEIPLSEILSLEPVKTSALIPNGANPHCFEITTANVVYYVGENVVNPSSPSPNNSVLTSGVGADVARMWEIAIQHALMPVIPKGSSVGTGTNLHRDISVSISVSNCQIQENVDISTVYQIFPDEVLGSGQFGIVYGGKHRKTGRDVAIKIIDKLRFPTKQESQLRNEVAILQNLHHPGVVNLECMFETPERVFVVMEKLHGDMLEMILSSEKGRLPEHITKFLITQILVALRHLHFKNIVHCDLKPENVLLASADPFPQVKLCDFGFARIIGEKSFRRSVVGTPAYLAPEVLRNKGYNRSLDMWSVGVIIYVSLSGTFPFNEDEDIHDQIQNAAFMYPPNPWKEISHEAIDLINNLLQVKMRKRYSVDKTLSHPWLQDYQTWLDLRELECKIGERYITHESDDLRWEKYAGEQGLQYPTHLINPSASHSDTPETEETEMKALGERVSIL
Active calls of the source: *; ? = inconclusive; . = not tested or not shown; + = active, no number.

SMILES	MT stabilizer	ABCB1 inh	b-catenin transl	ABCG2 inh	PKD1 kinase inh
Cc1sc(-n2c(C)cc(/C=C3\SC(=S)NC3=O)c2C)c(C#N)c1C	17.7	-0.5	79.7*	-0.7	-20.2
O=C(NCc1cccs1)C(=O)NCC1OCCCN1S(=O)(=O)c1ccccc1 (configuration not stated)	1.1	0.5	-0.7	7.9	-8.0
Cc1cccc(N2CCN(C(=O)c3ccc4ncsc4c3)CC2)c1C	43.4*	0.5	150.1*	1.6	-3.4
COc1ccc(S(=O)(=O)N2c3ccccc3OCC2C)cc1 (configuration not stated)	17.7*	0.9	110.6*	3.7	-2.7
Cc1ccc(C(=O)OCCc2c(C)[nH]n(-c3ccccc3)c2=O)cc1	2.7	0.0	.	0.3	3.6
COc1cc(C(=O)c2c(C)c(CCC#N)n3ccccc23)cc(OC)c1OC	19.5*	1.8	61.0*	10.1	-4.0
CCOC(=O)c1[nH]c2ccc(OC)cc2c1NC(=O)OC	2.9	0.1	-3.4	0.1	-5.8
Cc1cc(O)c(C2=Nc3ccccc3SC(c3ccc(Cl)cc3)C2)c(=O)o1 (configuration not stated)	5.8	0.0	2.0	-1.1	0.3
CC(C)NC(=O)c1sc2nc(-c3cccs3)cc(-c3cccs3)c2c1N	2.4	2.8	-2.8	1.1	7.3
CN(C)N1C(N)=C(C#N)C(c2cccc3ccccc23)C2=C1CC(c1ccccc1)CC2=O (configuration not stated)	11.9*	1.3	12.0	-1.7	-11.7
CSc1nc(Oc2ccc3ccccc3c2)c2sccc2n1	41.0*	-0.1	86.2*	0.6	-12.1
COC(=O)CSC1=C(C#N)C(c2ccc(C)o2)CC(=O)N1 (configuration not stated)	17.3*	0.5	2.3	1.1	-1.1
CCCCOCP(=O)(CC)COCCCC	3.0	7.4	.	-0.2	-1.5
Cc1cccc(NC(=S)NC(=O)/C=C/c2ccco2)c1	22.1*	0.2	52.2*	3.6	2.4
COc1ccc(C2CC(c3c(O)cc(C)oc3=O)=NCCS2)c(OC)c1 (configuration not stated)	9.8	0.8	109.5*	2.6	-9.4
Cc1c(N2C(=O)c3cccc4cccc(c34)C2=O)cnn1C	.	.	0.3	.	.
CCOC(=O)C1=C(N)Oc2cc(O)ccc2C1c1cccc([N+](=O)[O-])c1 (configuration not stated)	14.9*	2.4	4.4	25.1	6.1
CS(=O)(=O)Nc1ccc(C2=NN(S(=O)(=O)c3ccc(F)cc3)C(c3ccco3)C2)cc1 (configuration not stated)	1.5	-0.5	0.0	-3.8	2.6
CS(=O)(=O)c1ccccc1-c1nc(-c2ccc([N+](=O)[O-])cc2)no1	3.8	1.5	-1.2	22.2	5.5
COc1ccc2[nH]cc(CCNC(=O)C3CCCO3)c2c1 (configuration not stated)	3.5	0.5	-1.2	0.7	5.7
COc1ccccc1C(=O)N1CCN(c2cccc(C(F)(F)F)c2)CC1	35.0*	0.5	87.8*	2.1	-4.0
COc1cc(-c2onc3ccc(Br)cc23)cc(OC)c1OC	7.7*	-1.0	32.6	-2.3	-5.0
CC(C)(C)c1ccc(C(=O)Nc2cccc([N+](=O)[O-])c2)cc1	1.8	11.2	-2.7	116.1*	-10.9
O=C(Nc1ccc(Cl)cc1)c1ccc(Br)cc1F	22.5	1.5	4.4	23.4	4.5
COc1cc(C(=O)N2CCN(c3cccc(C)c3C)CC2)cc(OC)c1OC	13.1	1.0	64.0*	5.2	-0.5
SMILES	MT stabilizer	ABCB1 inh	b-catenin transl	ABCG2 inh	PKD1 kinase inh
CCCCCCNCc1c(F)cccc1Cl	2.0	0.1	.	-1.2	-8.4
CCN1C(=O)/C(=C2/Sc3ccccc3N2CC)S/C1=N\c1ncn[nH]1	0.7	0.2	-0.3	0.9	6.2
COc1cccc(C(=O)c2c(C)c(CCC#N)n3ccccc23)c1	2.0	0.0	-5.0	6.9	-1.7
CCCCCc1ccc(OCCCC[n+]2ccccc2)c(CCCCC)c1	27.8*	0.5	8.9	9.8	-1.4
COc1ccc(Cn2c(=O)c3[nH]cnc3n(-c3ccccc3C)c2=O)cc1	.	.	73.4*	.	.
COc1ccc(S(=O)(=O)N2CCCCCC2)cc1C(=O)OCC(=O)NC(N)=O	2.1	0.5	-3.7	5.0	3.6
Cc1ccc(NS(=O)(=O)c2ccc(NC(=O)c3cccc(NC(=O)C(C)C)c3)cc2)cc1	2.1	-0.3	-1.8	-0.3	-1.3
O=C(N/N=C/c1ccc(F)cc1)c1ccccc1	2.4	0.1	0.0	3.4	-4.0
O=C(/C=C/c1ccco1)NC(=S)Nc1cccc([N+](=O)[O-])c1	15.0*	0.0	1.5	9.5	-4.0
Cc1cccc(N2CCN(C(=O)c3ccncc3)CC2)c1C	45.2*	-0.5	.	-3.8	-2.8
COC(=O)c1ccc(C(=O)N2CCCC(CNC(=O)c3ccccc3Cl)C2)cc1 (configuration not stated)	3.0	0.5	-0.2	1.4	0.2
CCOC(=O)CSc1nc2cc(C)ccc2cc1C#N	3.2	0.3	0.3	4.8	7.0
O=C1CCCc2ccccc2N1	1.9	-0.1	-2.2	-0.9	-5.5
CCOC(=O)C(CC)Sc1nc(-c2ccc(OC)cc2)nc2c1c(=O)n(C)c(=O)n2C (configuration not stated)	3.4	.	.	.	-2.9
CCN1/C(=C/C=C/c2oc3ccc(-c4ccccc4)cc3[n+]2CC)Oc2ccc(-c3ccccc3)cc21	64.6	+	?	.	-6.7
CN(c1ccc(OCC(=O)N2CCOCC2)cc1)S(=O)(=O)c1ccc(Cl)cc1	2.4	1.3	-1.0	3.4	6.4
O=C(CN(C(=O)CSc1nnc(COc2ccccc2)o1)c1ccc(F)cc1)NC1CCCCC1	2.8	0.4	.	0.0	-11.9
COC(=O)c1ccccc1NC(=O)c1cccc(COc2ccccc2Cl)c1	46.0*	-0.2	122.6*	2.3	-2.1
CC(Nc1ccccc1N1CCCCC1)C(=O)N1CCc2ccccc21 (configuration not stated)	3.0	3.1	-0.8	16.9	-8.9
CCOC(=O)c1c(C)nc2sc(C(=O)Nc3ccc(OC)cc3)c(N)c2c1-c1ccc(OC)cc1	23.8*	0.7	-5.7	0.1	7.1
CCn1c2ccccc2c2cc(/C=N/NC(=O)c3ccccc3)ccc21	20.5*	-0.7	1.3	-8.6	-3.4
CCCCC(=O)Nc1nc2ccc(C(=O)OC)cc2s1	24.7*	0.0	0.6	2.7	6.2
COc1ccc(/C=N/NC(=O)c2[nH]nc3c2CCc2ccccc2-3)cc1OC	22.3*	-0.6	127.4*	-6.9	7.3
CC(C)OCCCNC(=O)c1ccncc1	2.2	0.3	-5.8	6.0	-2.0
Oc1ccc(Nc2nc(-c3ccc4ccccc4c3)cs2)cc1	3.0	1.4	.	37.2	-4.5
Cn1cc(/C=N/n2cnc3scc(-c4ccccc4)c3c2=O)c2ccccc21	27.7*	0.3	71.0*	1.7	8.5
CCOc1cc(C)c(Cl)cc1S(=O)(=O)NCc1ccc2c(c1)OCO2	34.8*	0.5	3.9	4.0	4.5
O=c1cc(-c2ccccc2[N+](=O)[O-])oc2ccccc12	12.4*	1.1	9.5	13.0	0.5
COc1cc(C2C(C#N)=C(N)Oc3cc(C)oc(=O)c32)cc(OC)c1OC (configuration not stated)	.	.	0.0	.	.
CC(C)CSC1=NSC2=NC(=O)/C(=C\c3coc4ccccc4c3=O)C(=N)N12	2.3	133.6*	.	+	-10.7
